# Screening data: PubChem BioAssay, several laboratories
# Apaf-1 inh: human Apaf-1 inhibition | inhibition, % at 20 µM | hit rate 0.71% among 330,000 | O14727 | AID 489030 | reconstituted apoptosome caspase-3 activity, DEVD-Rh110 fluorescence; active = inhibition of at least 40% at 20 µM;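 also: plate controls were DMSO wells for no effect and DEVD-CHO caspase inhibitor wells for full effect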
# Target sequence (O14727 whole entry, looked up): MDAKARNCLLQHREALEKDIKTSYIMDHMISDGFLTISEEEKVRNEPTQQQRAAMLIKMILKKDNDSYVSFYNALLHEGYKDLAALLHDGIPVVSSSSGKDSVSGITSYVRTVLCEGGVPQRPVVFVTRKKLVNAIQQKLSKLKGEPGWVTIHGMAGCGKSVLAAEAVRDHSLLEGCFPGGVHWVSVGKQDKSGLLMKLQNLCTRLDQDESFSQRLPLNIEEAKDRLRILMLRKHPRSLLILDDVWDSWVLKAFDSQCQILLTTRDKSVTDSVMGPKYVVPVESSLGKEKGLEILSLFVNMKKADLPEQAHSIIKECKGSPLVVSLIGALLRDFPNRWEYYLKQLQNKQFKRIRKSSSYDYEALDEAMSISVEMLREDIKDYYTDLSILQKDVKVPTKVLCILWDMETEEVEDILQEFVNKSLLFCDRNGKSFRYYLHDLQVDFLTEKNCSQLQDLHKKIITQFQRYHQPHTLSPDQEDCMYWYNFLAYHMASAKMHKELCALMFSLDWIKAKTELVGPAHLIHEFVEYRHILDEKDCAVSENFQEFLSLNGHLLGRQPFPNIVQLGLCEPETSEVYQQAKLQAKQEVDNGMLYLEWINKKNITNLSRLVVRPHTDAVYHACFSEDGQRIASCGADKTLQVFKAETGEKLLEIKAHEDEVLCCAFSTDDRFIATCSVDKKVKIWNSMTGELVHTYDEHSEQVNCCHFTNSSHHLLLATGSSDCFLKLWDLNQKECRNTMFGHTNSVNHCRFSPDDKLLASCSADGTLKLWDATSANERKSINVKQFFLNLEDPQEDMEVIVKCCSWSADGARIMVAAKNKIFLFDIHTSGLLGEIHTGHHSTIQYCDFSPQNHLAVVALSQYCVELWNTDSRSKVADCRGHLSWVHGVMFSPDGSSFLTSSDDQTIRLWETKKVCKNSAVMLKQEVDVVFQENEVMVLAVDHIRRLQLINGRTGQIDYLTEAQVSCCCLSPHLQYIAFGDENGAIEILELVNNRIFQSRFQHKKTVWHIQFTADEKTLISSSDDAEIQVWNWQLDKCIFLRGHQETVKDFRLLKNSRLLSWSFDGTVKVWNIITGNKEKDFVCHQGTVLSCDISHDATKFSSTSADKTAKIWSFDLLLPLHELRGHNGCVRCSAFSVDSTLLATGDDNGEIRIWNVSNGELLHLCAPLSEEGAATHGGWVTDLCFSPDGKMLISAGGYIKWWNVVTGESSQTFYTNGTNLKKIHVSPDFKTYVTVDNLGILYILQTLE
#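 System: reconstituted apoptosome with Apaf-1, cytochrome c, caspase-9, procaspase-3, dATP; Signal: Rh110 fluorescence intensity; Schedule: 30 min compound preincubation, 50 min activation, room temperature; Reagent: cytochrome c trigger plus (Z-DEVD)2-Rh110 caspase-3 substrate.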
# UBC13 polyUb: human UBC13 polyubiquitination inhibition; P61088; UBC13 polyubiquitin chain formation, TR-FRET; inhibition, % at 20 µM; hit rate 0.47% among 330,000; in the data active = inhibition above about 45%, passing the limit was not always enough
# MEKK2mut PB1 HTS: signal of MEK5 binding to mutant human MEKK2 PB1 domain; bead flow cytometry, Alexa488-MEK5 binding to MEKK2 mutant; percent response, % at 10 µM; hit rate 0.35% among 290,000; AID 1530; in the data active = percent response above about 24%, passing the limit was not always enough
# MEKK3 PB1 HTS: raises or lowers MEK5 binding to the human MEKK3 PB1 domain; hit rate 1.4% among 290,000; AID 1529; binding response (% of control), % at 10 µM; bead-based flow cytometry, Alexa488-MEK5 binding to MEKK3; actives lie on both sides; 0 = blocked by unlabeled MEK5, 100 = vehicle; Q99759;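 active = binding response more than 3 SD above or below the average of its plate-row segment, actives on both sides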;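 also: Alexa488 bead fluorescence after subtracting the streptavidin-only scavenger bead signal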
# MEKK2 WT-MEK5: raises or lowers MEK5 binding to wildtype human MEKK2 PB1 domain; Q9Y2U5; bead flow cytometry, Alexa488-MEK5 binding to MEKK2 WT; actives lie on both sides; binding response (% of control), % at 10 µM; hit rate 1.1% among 290,000; AID 1531; in the data active = binding response below about 67% or above about 130%
# Apaf-1 inh conf2: confirmation of Apaf-1 inhibitors | shares compounds with Apaf-1 inh | reconstituted apoptosome, caspase-3 DEVD-Rh110 fluorescence | inhibition, % at 20 µM | hit rate 25% among 1,800 | AID 504614;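 active = mean inhibition of at least 40% at 20 µM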;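 also: plate controls were DMSO wells for no effect and DEVD-CHO caspase inhibitor control wells for full effect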
# Rh110 quench: interferes with Rh110 fluorescence, flagging false Apaf-1 inhibitors | shares compounds with Apaf-1 inh | activation (fluorescence interference), % at 20 µM | Rh110 fluorescence interference, quenched caspase reaction | 1,800 tested, under 10 active;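 active = signal rise of 40% or more at 20 µM, treated as a fluorescence artifact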
# Fluor interf inh: Apaf-1 inhibitor counter-screen fluorescence artifact; shares compounds with Apaf-1 inh; fluorescence interference counterscreen, Apaf-1 assay format; IC50, µM; 460 tested, under 10 active; AID 588538; call rule not given here
# Starred values were filed as active, the others as inactive; nt = no result given. Only some compounds are listed: those with a hit (about 2.9% of all), similar ones and a draw of the others.
SMILES,Apaf-1 inh,UBC13 polyUb,MEKK2mut PB1 HTS,MEKK3 PB1 HTS,MEKK2 WT-MEK5,Apaf-1 inh conf2,Rh110 quench,others
COc1ccccc1N=Nc1ccc(O)c2ncccc12,90*,-32,-2,95,97,31,14,
CC1=NN(c2ccc(S(=O)(=O)O)cc2C)C(=O)C1,51*,-6,-10,88,82,19,14,
O=C(COC(=O)CC1CCCC1)Nc1ccc(Cl)cc1,8,7,nt,nt,nt,nt,nt,
COc1cccc(CNC(=O)c2ccc(N3CCOCC3)c([N+](=O)[O-])c2)c1,5,-4,1,101,99,nt,nt,
CCOc1ccc(-c2csc3nc[nH]c(=O)c23)cc1,1,-6,10,104,102,nt,nt,
O=C(CN1C(=O)c2ccccc2C1=O)NCCc1c[nH]c2ccc(Cl)cc12,-4,3,-2,99,95,nt,nt,
CN(c1ccccc1)S(=O)(=O)c1cccc(NC(=O)CSc2ncc(C(F)(F)F)cc2Cl)c1,13,4,-4,90,93,nt,nt,
COCCNC(=O)c1c(N)n(-c2ccccc2)c2nc3ccccc3nc12,81*,-25,-2,101,102,24,6,
COCCN(C(=O)COC(=O)/C=C/c1ccc(C(F)(F)F)cc1)c1c(N)n(Cc2ccccc2)c(=O)[nH]c1=O,44*,-12,nt,nt,nt,6,3,
CCCN(CC(=O)Nc1ccccc1C)C(=O)C1CC(=O)N(c2ccccc2C(C)CC)C1 (centres undefined),48*,15,nt,nt,nt,33,4,
CCN(CC)CCCNC(=O)CSc1nc(C)cc(C)n1,-2,2,-6,98,94,nt,nt,
COc1ccc2cc(C(c3nnnn3C3CCCC3)N3CCc4ccccc4C3)c(=O)[nH]c2c1 (centres undefined),72*,-4,-2,99,95,24,13,
Cc1ccc(C)c(S(=O)(=O)/N=C2\C=C(NS(=O)(=O)c3ccccc3)C(=O)c3ccccc32)c1,78*,-134,-5,98,92,59*,18,
O=C(O)c1ccc2c3c(ncnc13)-c1ccccc1C2=O,44*,-46,nt,nt,nt,23,5,
Cc1cc(O)c2c(c1O)C(=O)[C@]13C(=C2O)C(=O)[C@@H]2[C@@H](O)[C@H]1[C@@H]1[C@H](O)[C@H]3C(=O)C3=C(O)c4c(O)cc(C)c(O)c4C(=O)[C@]312,69*,-276,nt,nt,nt,59*,7,Fluor interf inh=>100
CCOC(=O)c1c2c(n(C)c1C)C(=O)C(=O)c1ccc(Br)cc1-2,96*,-61,3,92,99,72*,6,Fluor interf inh=>100
Cc1nn(CC(=O)NCCCN2CCN(Cc3ccccc3)CC2)c(=O)c2cc(-c3ccccc3)nn12,9,24,16,103,116,nt,nt,
CC1OC(Nc2cccc3ccccc23)C(O)C(O)C1O (centres undefined),96*,-68,4,101,101,64*,2,Fluor interf inh=>100
C=CCn1cnc2c(oc3ccccc32)c1=O,0,-1,11,110,110,nt,nt,
CC(C)CC(NC(=O)C(COC(C)(C)C)NC(=O)C(Cc1ccc(O)cc1)NC(=O)C(CO)NC(=O)C(Cc1c[nH]c2ccccc12)NC(=O)C(Cc1cnc[nH]1)NC(=O)C1CCC(=O)N1)C(=O)N[C@@H](CCCN=C(N)N)C(=O)N1CCCC1C(=O)NNC(N)=O (some centres undefined),nt,nt,7,117,120,nt,nt,
CCOC(=O)c1ccc(NC(=O)c2nc[nH]c2C(=O)NCCCNC(=O)c2[nH]cnc2C(=O)Nc2ccc(C(=O)OCC)cc2)cc1,-1,15,nt,nt,nt,nt,nt,
CCc1ccccc1NC(=O)CN(C)C(=O)Cn1cnc2ccc(Cl)cc2c1=O,5,-9,nt,nt,nt,nt,nt,
CCOc1ccc(N(C)c2ccc(/C=C3/SC(=S)NC3=O)cc2)cc1,18,-176,-5,95,85,nt,nt,
CC1CCCN(C2=C(NS(=O)(=O)c3ccc(Br)cc3)C(=O)c3ccccc3C2=O)C1 (centres undefined),51*,-49,-2,101,96,31,-2,
Cc1ccc2nc3c(c(C(=O)OCC(=O)NC4CCS(=O)(=O)C4)c2c1)CCCC3 (centres undefined),-6,9,-7,98,90,nt,nt,
SMILES,Apaf-1 inh,UBC13 polyUb,MEKK2mut PB1 HTS,MEKK3 PB1 HTS,MEKK2 WT-MEK5,Apaf-1 inh conf2,Rh110 quench,others
COc1ccc(CN2C(=O)Cc3c2nc(N)c2c(N)nc(N4CCOCC4)c(C#N)c32)cc1,86*,-6,2,96,94,25,22,
O=C1Cc2ccccc2C(=O)N1OCc1ccc(Cl)cc1,95*,-44,0,124,107,29,10,
CN(C)c1cc(N/N=C\c2ccccc2)nc(N(C)C)n1,95*,-29,3,108,115,89*,7,Fluor interf inh=>100
Cc1cc(NC(=O)CSCC(=O)N(C)Cc2ccc(F)cc2)no1,16,19,8,104,109,nt,nt,
CCn1c(=O)c2cc(C(=O)NCCCOC)sc2c2ccccc21,6,22,2,102,107,nt,nt,
O=C(NC(Cc1c[nH]c2ccccc12)C(=O)OCC(=O)c1cccc2ccccc12)c1cccs1 (centres undefined),11,2,12,102,115,nt,nt,
CCNC(=S)N1CCN(c2nc(CC)nc3sc4c(c23)CCCC4)CC1,14,9,11,102,104,nt,nt,
COc1ccc(OCCNc2c([N+](=O)[O-])c(=O)oc3ccccc23)cc1,73*,-9,-1,105,104,87*,-2,Fluor interf inh=>100
Cc1ccc(/C=N/NC(=O)C(C)NC(=O)c2ccccc2)cc1 (centres undefined),41*,2,-9,91,89,8,-6,
CC(=O)OCCCNc1cc(SCc2ccco2)c2nonc2c1[N+](=O)[O-],74*,-32,0,124,106,0,-2,
COc1ccc(C(=O)NNC(=O)CCC(=O)NNC(=O)c2ccc(OC)cc2)cc1,10,3,7,105,105,nt,nt,
CN(C(=O)Nc1ccccc1)C1CCS(=O)(=O)C1 (centres undefined),-9,4,5,104,110,nt,nt,
COc1ccc(CC(=O)Nc2ccc(-c3nc4cc(C)ccc4o3)c(O)c2)cc1OC,42*,1,nt,nt,nt,6,-3,
CC(=O)N1CCn2c3c(c(=O)c4cc(C)ccc42)CCC31 (centres undefined),73*,-14,nt,nt,nt,17,-1,
c1ccc(-c2nnc3sc(Cc4cccs4)nn23)cc1,30,-13,1,95,97,nt,nt,
Cc1[nH]n(-c2ccccc2)c(=O)c1/C=N/Nc1nncc(-c2ccccc2)n1,81*,-37,1,101,100,89*,10,Fluor interf inh=>100
C#CCOCCOCCOCCNc1nc(N2CCOCC2)nc(N2CCN(C(=O)[C@H](Cc3cc4ccccc4[nH]3)n3cc([C@@H](N)CC(C)C)nn3)CC2)n1,15,28,25,107,136,nt,nt,
C=C(C)Cc1c(C)c(C#N)c2[nH]c3ccccc3n2c1=O,62*,-14,3,103,104,45*,5,Fluor interf inh=>100
